Results published in ChEMBL document CHEMBL1124236, “Homoallylic amines related to zimeldine. A comparative study on neuronal serotonin and norepinephrine reuptake based on conformational analysis” (J Med Chem, 1988).

Columns and labels:
[1] = test system: Mus musculus; experiment: Ex vivo inhibition of the accumulation of (-)-[3H]Norepinephrine in slices from the middle part of the mouse brain. (i.p.); format: functional; conditions: ip
Summary of the method: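 Compound given i.p.; mice killed 60 min later. Brain slices (about 1 mm) preincubated 5 min at 37 °C in Krebs-Henseleit buffer with 1 × 10^-4 M pargyline, glucose, ascorbate and EDTA under 6.5% CO2/O2. Then 5 min with 1 × 10^-7 M [3H]NE plus 1 × 10^-7 M [14C]-5-HT, counted by double labelling. Active uptake is the cocaine-sensitive (5 × 10^-4 M) part. 3–4 doses, 4 mice/dose; ED50 from semilog plots.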

[2] = species on record: Mus musculus; experiment: In vitro inhibition of the accumulation of (-)-[3H]Norepinephrine in slices from the middle part of the mouse brain.; format: functional
[3] = species on record: Rattus norvegicus; experiment: In vitro inhibition of the accumulation of (-)-[3H]Norepinephrine in synaptosomes from the rat brain cortex; format: functional
[4] = Selectivity expressed as ratio between NE and 5-HT uptake inhibition in mouse brain slices; format: functional
[5] = Selectivity expressed as ratio between NE and 5-HT uptake inhibition in rat synaptosomes; format: functional, subcellular; conditions: Brain

Row | SMILES | ED50 [1] | IC50 [2] | IC50 [3] | Ratio [4] | Ratio [5]
1 | CNCCC=C1c2ccccc2CCc2ccccc21 [NORTRIPTYLINE] | 67 µmol/kg | 0.5 µM | 0.007 µM | 0.075 | 0.0035
2 | CNCC/C=C(/c1ccc(Br)cc1)c1cccnc1 | > 98 µmol/kg | > 25 µM | 6.6 µM | >50 | 28
3 | CN(C)CCC=C1c2ccccc2CCc2ccccc21 [AMITRIPTYLINE] | 114 µmol/kg | 5.4 µM | 0.061 µM | 1.9 | 0.19
4 | CN(C)CC/C=C(\c1ccc(Br)cc1)c1cccnc1 | 95 µmol/kg | 7.8 µM | 1.4 µM | 1.1 | 0.54
5 | CNC/C=C(\c1ccc(Br)cc1)c1cccnc1 [NORZIMELIDINE] | 25 µmol/kg | – | 0.0046 µM | – | 0.058
6 | CN(C)C/C=C(\c1ccc(Br)cc1)c1cccnc1 | 25 µmol/kg | – | 0.15 µM | – | 0.68
7 | CN(C)CC/C=C(/c1ccc(Br)cc1)c1cccnc1 | > 95 µmol/kg | > 24 µM | 22.5 µM | >27 | 45
8 | CNC/C=C(/c1ccc(Br)cc1)c1cccnc1 [NOMELIDINE] | > 102 µmol/kg | – | 0.24 µM | – | 6.3
9 | CN(C)C/C=C(/c1ccc(Br)cc1)c1cccnc1 [ZIMELDINE] | > 98 µmol/kg | – | 3.2 µM | – | 32
10 | CNCC/C=C(\c1ccc(Br)cc1)c1cccnc1 | 98 µmol/kg | 0.25 µM | 1 µM | 2.1 | 0.71
